Active and inactive are the calls of the source. The calls are words filed in the database; no cut-off is given here. Non-standard residues stand in square brackets, D forms with d. Residues, ends and D or L forms follow the SMILES beside them. Bip = N[C@@H](Cc1ccc(-c2ccccc2)cc1)C(=O)O; dPhe(4-I) = N[C@H](Cc1ccc(I)cc1)C(=O)O; 2Nal = N[C@@H](Cc1ccc2ccccc2c1)C(=O)O; d2Nal = N[C@H](Cc1ccc2ccccc2c1)C(=O)O; Bta = N[C@@H](Cc1csc2ccccc12)C(=O)O
Experiments:
[1] = target: Melanocortin receptor 4 (Mus musculus) (UniProt P56450); assay: Antagonist activity at mouse MC4R expressed in HEK293 cells assessed as inhibition of NDP-MSH induced-cAMP accumulation up to 10 uM after 2 hrs by alpha screen assay; format: functional, cell-based
Chain of Melanocortin receptor 4 (Mus musculus) (P56450 whole entry): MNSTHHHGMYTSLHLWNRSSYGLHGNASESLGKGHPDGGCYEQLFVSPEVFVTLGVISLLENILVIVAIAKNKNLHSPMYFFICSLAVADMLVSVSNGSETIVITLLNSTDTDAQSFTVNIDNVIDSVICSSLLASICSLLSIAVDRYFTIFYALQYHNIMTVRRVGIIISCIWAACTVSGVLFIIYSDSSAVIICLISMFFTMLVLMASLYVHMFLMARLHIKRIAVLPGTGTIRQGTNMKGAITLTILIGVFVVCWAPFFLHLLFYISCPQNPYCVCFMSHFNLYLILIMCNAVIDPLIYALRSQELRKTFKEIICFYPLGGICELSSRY
Procedure, shortened: (§1)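 mouse MC3R or MC4R in stably transfected HEK293 cells, AlphaScreen cAMP assay (IBMX stimulation buffer, 2 h RT incubation, then 2 h with donor-bead lysis mix). […] Run in triplicate.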

[2] = target: Melanocortin receptor 3 (Mus musculus) (UniProt P33033); assay: Agonist activity at mouse MC3R expressed in HEK293 cells assessed as induction of cAMP accumulation up to 100 uM after 2 hrs by alpha screen assay relative to NDP-MSH; format: functional, cell-based
Chain of Melanocortin receptor 3 (Mus musculus) (P33033 whole entry): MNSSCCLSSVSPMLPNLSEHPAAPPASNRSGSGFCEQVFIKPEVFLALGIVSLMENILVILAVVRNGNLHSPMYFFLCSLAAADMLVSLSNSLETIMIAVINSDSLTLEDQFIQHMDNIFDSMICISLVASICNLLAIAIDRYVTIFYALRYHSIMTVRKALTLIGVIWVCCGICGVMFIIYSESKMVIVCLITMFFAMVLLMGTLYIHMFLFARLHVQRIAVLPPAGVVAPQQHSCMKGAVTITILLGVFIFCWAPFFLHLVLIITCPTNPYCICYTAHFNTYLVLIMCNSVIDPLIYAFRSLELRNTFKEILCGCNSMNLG
Procedure, shortened: (§2)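 HEK293 stably expressing mouse MC1R/MC3R/MC4R/MC5R (pCDNA3). Cells in stimulation buffer (HBSS, 0.5 mM IBMX, 5 mM HEPES, 0.1% BSA, pH 7.4) at 1000 cells/μL with anti-cAMP acceptor beads. Ligand given 10−4 to 10−10 M (or 10−6 to 10−12 M) for 2 h at RT in the dark, then donor beads/biotin-cAMP lysis mix for 2 h. AlphaScreen cAMP read-out, normalized to 10−6 M NDP-MSH as 100%.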

[3] = target: Melanocortin receptor 3 (Mus musculus) (UniProt P33033); assay: Antagonist activity at mouse MC3R expressed in HEK293 cells assessed as inhibition of NDP-MSH induced-cAMP accumulation up to 10 uM after 2 hrs by alpha screen assay; format: functional, cell-based; procedure, shortened: as §1
[4] = target: Melanocortin receptor 4 (Mus musculus, UniProt P56450); assay: Agonist activity at mouse MC4R expressed in HEK293 cells assessed as induction of cAMP accumulation up to 100 uM after 2 hrs by alpha screen assay relative to NDP-MSH; format: cell-based; conditions: read-out: Activity
Chain of Melanocortin receptor 4 (P56450 whole entry): as the sequence (P56450 whole entry) above

[5] = target: Melanocyte-stimulating hormone receptor (Mus musculus) (UniProt Q01727); assay: Agonist activity at mouse MC1R expressed in HEK293 cells assessed as induction of cAMP accumulation up to 100 uM after 2 hrs by alpha screen assay relative to NDP-MSH; format: functional, cell-based; procedure, shortened: as §2
Chain of Melanocyte-stimulating hormone receptor (Mus musculus) (Q01727 whole entry, looked up): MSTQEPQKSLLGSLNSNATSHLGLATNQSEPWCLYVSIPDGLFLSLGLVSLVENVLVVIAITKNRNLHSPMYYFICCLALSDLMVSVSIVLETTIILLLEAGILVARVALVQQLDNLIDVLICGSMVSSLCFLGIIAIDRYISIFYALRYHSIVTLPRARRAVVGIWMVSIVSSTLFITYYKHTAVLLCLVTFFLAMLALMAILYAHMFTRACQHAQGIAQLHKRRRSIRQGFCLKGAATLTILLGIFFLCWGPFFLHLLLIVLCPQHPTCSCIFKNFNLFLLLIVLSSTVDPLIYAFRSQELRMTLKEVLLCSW

[6] = target: Melanocortin receptor 5 (Mus musculus) (UniProt P41149); assay: Agonist activity at mouse MC5R expressed in HEK293 cells assessed as induction of cAMP accumulation up to 100 uM after 2 hrs by alpha screen assay relative to NDP-MSH; format: functional, cell-based; procedure, shortened: as §2
Chain of Melanocortin receptor 5 (Mus musculus) (P41149 whole entry): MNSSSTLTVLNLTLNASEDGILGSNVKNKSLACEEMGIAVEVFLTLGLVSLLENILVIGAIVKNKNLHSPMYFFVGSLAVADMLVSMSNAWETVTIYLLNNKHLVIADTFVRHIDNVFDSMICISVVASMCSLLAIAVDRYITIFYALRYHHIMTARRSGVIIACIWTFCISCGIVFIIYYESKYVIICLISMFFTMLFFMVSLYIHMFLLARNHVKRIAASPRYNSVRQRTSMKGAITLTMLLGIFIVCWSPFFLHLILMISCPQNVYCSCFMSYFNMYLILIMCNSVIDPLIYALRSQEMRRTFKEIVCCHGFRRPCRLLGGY

| SMILES | inhibition [1] | Activity [2] [%] | inhibition [3] | Emax [4] [%] | Activity [5] [%] | Activity [6] [%] |
| --- | --- | --- | --- | --- | --- | --- |
| CC(=O)N[C@@H](Cc1csc2ccccc12)C(=O)N[C@@H](CCCNC(=N)N)C(=O)N[C@H](Cc1ccc(I)cc1)C(=O)N[C@@H](Cc1ccc2ccccc2c1)C(N)=O | inactive | < 20 | inactive | < 20 |  |  |
| CC(=O)N[C@@H](Cc1ccc(-c2ccccc2)cc1)C(=O)N[C@@H](CCCNC(=N)N)C(=O)N[C@H](Cc1ccc(I)cc1)C(=O)N[C@@H](Cc1csc2ccccc12)C(N)=O (Ac-[Bip]R[dPhe(4-I)][Bta]-NH2) | inactive |  |  | < 20 |  |  |
| CC(=O)N[C@@H](Cc1cnc[nH]1)C(=O)N[C@@H](CCCNC(=N)N)C(=O)N[C@H](Cc1ccc(I)cc1)C(=O)NC(Cc1ccccc1)C(N)=O (stereo in doubt) |  |  |  | < 20 |  |  |
| CC(=O)NC(Cc1ccccc1)C(=O)N[C@@H](CCCNC(=N)N)C(=O)N[C@H](Cc1ccc(I)cc1)C(=O)N[C@H](Cc1ccc2ccccc2c1)C(N)=O (stereo in doubt) |  |  | inactive | < 20 |  |  |
| CC(=O)N1Cc2ccccc2C[C@H]1C(=O)N[C@@H](CCCNC(=N)N)C(=O)N[C@H](Cc1ccc(I)cc1)C(=O)N[C@@H](Cc1csc2ccccc12)C(N)=O (HELM PEPTIDE1{[ac].[Tic].R.[O=C([C@@H](Cc1ccc(I)cc1)N[*:1])[*:2]].[O=C([C@H](Cc1csc2ccccc12)N[*:1])[*:2]].[am]}$$$$V2.0) |  |  |  | < 20 |  |  |
| CC(=O)N1Cc2ccccc2C[C@H]1C(=O)N[C@@H](CCCNC(=N)N)C(=O)N[C@H](Cc1ccc(I)cc1)C(=O)NC(Cc1ccccc1)C(N)=O (stereo in doubt) | inactive | < 20 | inactive | < 20 |  |  |
| CC(=O)N[C@@H](Cc1cnc[nH]1)C(=O)N[C@@H](CCCNC(=N)N)C(=O)N[C@H](Cc1ccc(I)cc1)C(=O)N[C@@H](Cc1ccc(-c2ccccc2)cc1)C(N)=O | inactive |  | inactive |  | < 20 |  |
| CC(=O)N1Cc2ccccc2C[C@H]1C(=O)N[C@@H](CCCNC(=N)N)C(=O)N[C@H](Cc1ccc(I)cc1)C(=O)N[C@@H](Cc1ccc(-c2ccccc2)cc1)C(N)=O (HELM PEPTIDE1{[ac].[Tic].R.[O=C([C@@H](Cc1ccc(I)cc1)N[*:1])[*:2]].[O=C([C@H](Cc1ccc(-c2ccccc2)cc1)N[*:1])[*:2]].[am]}$$$$V2.0) | inactive | < 20 | inactive | < 20 |  |  |
| CC(=O)N[C@@H](Cc1ccc(-c2ccccc2)cc1)C(=O)N[C@@H](CCCNC(=N)N)C(=O)N[C@H](Cc1ccc(I)cc1)C(=O)N[C@@H](Cc1ccc2ccccc2c1)C(N)=O (Ac-[Bip]R[dPhe(4-I)][2Nal]-NH2) | inactive | < 20 | inactive | < 20 |  |  |
| CC(=O)N[C@@H](Cc1csc2ccccc12)C(=O)N[C@@H](CCCNC(=N)N)C(=O)N[C@H](Cc1ccc(I)cc1)C(=O)N[C@@H](Cc1ccc(-c2ccccc2)cc1)C(N)=O (Ac-[Bta]R[dPhe(4-I)][Bip]-NH2) | inactive |  | inactive |  | < 20 |  |
| CC(=O)N[C@@H](CCCNC(=N)N)C(=O)N[C@@H](CCCNC(=N)N)C(=O)N[C@H](Cc1ccc(I)cc1)C(=O)NC(Cc1ccccc1)C(N)=O (stereo in doubt) |  |  |  | < 20 |  |  |
| CC(=O)NC(Cc1ccccc1)C(=O)N[C@@H](CCCNC(=N)N)C(=O)N[C@H](Cc1ccc(I)cc1)C(=O)N[C@@H](Cc1csc2ccccc12)C(N)=O (stereo in doubt) |  |  |  | < 20 |  |  |
| CC(=O)NC(Cc1ccccc1)C(=O)N[C@@H](CCCNC(=N)N)C(=O)N[C@H](Cc1ccc(I)cc1)C(=O)N1Cc2ccccc2C[C@H]1C(N)=O (stereo in doubt) |  |  |  | < 20 |  |  |
| CC(=O)N[C@@H](Cc1csc2ccccc12)C(=O)N[C@@H](CCCNC(=N)N)C(=O)N[C@H](Cc1ccc(I)cc1)C(=O)N[C@@H](Cc1csc2ccccc12)C(N)=O (Ac-[Bta]R[dPhe(4-I)][Bta]-NH2) |  |  |  | < 20 |  |  |
| CC(=O)N[C@H](Cc1ccc2ccccc2c1)C(=O)N[C@@H](CCCNC(=N)N)C(=O)N[C@H](Cc1ccc(I)cc1)C(=O)NC(Cc1ccccc1)C(N)=O (stereo in doubt) |  | < 20 |  | < 20 |  | < 20 |
| CC(=O)NC(Cc1ccccc1)C(=O)N[C@@H](CCCNC(=N)N)C(=O)N[C@H](Cc1ccc(I)cc1)C(=O)NC(Cc1ccccc1)C(N)=O (stereo in doubt) | inactive |  | inactive | < 20 |  |  |
| CC(=O)N[C@H](Cc1ccc2ccccc2c1)C(=O)N[C@@H](CCCNC(=N)N)C(=O)N[C@H](Cc1ccc(I)cc1)C(=O)N[C@@H](Cc1csc2ccccc12)C(N)=O (Ac-[d2Nal]R[dPhe(4-I)][Bta]-NH2) |  |  |  |  |  | < 20 |
| CC(=O)N[C@@H](CCCNC(=N)N)C(=O)N[C@@H](CCCNC(=N)N)C(=O)N[C@H](Cc1ccc(I)cc1)C(=O)N[C@@H](Cc1ccc2ccccc2c1)C(N)=O |  |  |  | < 20 |  |  |
| CC(=O)N1Cc2ccccc2C[C@H]1C(=O)N[C@@H](CCCNC(=N)N)C(=O)N[C@H](Cc1ccc(I)cc1)C(=O)N[C@H](Cc1ccc2ccccc2c1)C(N)=O (HELM PEPTIDE1{[ac].[Tic].R.[O=C([C@@H](Cc1ccc(I)cc1)N[*:1])[*:2]].[O=C([C@@H](Cc1ccc2ccccc2c1)N[*:1])[*:2]].[am]}$$$$V2.0) | inactive |  | inactive |  |  |  |
| CC(=O)N[C@@H](Cc1csc2ccccc12)C(=O)N[C@@H](CCCNC(=N)N)C(=O)N[C@H](Cc1ccc(I)cc1)C(=O)NC(Cc1ccccc1)C(N)=O (stereo in doubt) | inactive |  | inactive | < 20 |  |  |
| CC(=O)NC(Cc1ccccc1)C(=O)N[C@@H](CCCNC(=N)N)C(=O)N[C@H](Cc1ccc(I)cc1)C(=O)N[C@@H](Cc1ccc(-c2ccccc2)cc1)C(N)=O (stereo in doubt) | inactive |  | inactive | < 20 |  |  |
| CC(=O)N[C@@H](Cc1ccc2ccccc2c1)C(=O)N[C@@H](CCCNC(=N)N)C(=O)N[C@H](Cc1ccc(I)cc1)C(=O)NC(Cc1ccccc1)C(N)=O (stereo in doubt) | inactive |  | inactive | < 20 |  |  |
| CC(=O)N1Cc2ccccc2C[C@H]1C(=O)N[C@@H](CCCNC(=N)N)C(=O)N[C@H](Cc1ccc(I)cc1)C(=O)N[C@@H](Cc1ccc2ccccc2c1)C(N)=O (HELM PEPTIDE1{[ac].[Tic].R.[O=C([C@@H](Cc1ccc(I)cc1)N[*:1])[*:2]].[O=C([C@H](Cc1ccc2ccccc2c1)N[*:1])[*:2]].[am]}$$$$V2.0) |  | < 20 | inactive | < 20 |  |  |
| CC(=O)N[C@H](Cc1ccc2ccccc2c1)C(=O)N[C@@H](CCCNC(=N)N)C(=O)N[C@H](Cc1ccc(I)cc1)C(=O)N[C@@H](Cc1ccc(-c2ccccc2)cc1)C(N)=O (Ac-[d2Nal]R[dPhe(4-I)][Bip]-NH2) |  |  |  |  | < 20 |  |
| CC(=O)N[C@@H](Cc1ccc2ccccc2c1)C(=O)N[C@@H](CCCNC(=N)N)C(=O)N[C@H](Cc1ccc(I)cc1)C(=O)N[C@@H](Cc1csc2ccccc12)C(N)=O (Ac-[2Nal]R[dPhe(4-I)][Bta]-NH2) |  |  |  | < 20 |  |  |
| CC(=O)N[C@@H](Cc1ccc(-c2ccccc2)cc1)C(=O)N[C@@H](CCCNC(=N)N)C(=O)N[C@H](Cc1ccc(I)cc1)C(=O)N[C@H](Cc1ccc2ccccc2c1)C(N)=O (Ac-[Bip]R[dPhe(4-I)][d2Nal]-NH2) | inactive |  | inactive | < 20 |  |  |
| CC(=O)NC(Cc1ccccc1)C(=O)N[C@@H](CCCNC(=N)N)C(=O)N[C@H](Cc1ccc(I)cc1)C(=O)N[C@@H](Cc1ccc2ccccc2c1)C(N)=O (stereo in doubt) |  |  | inactive | < 20 |  |  |
| CC(=O)N[C@@H](Cc1ccc(-c2ccccc2)cc1)C(=O)N[C@@H](CCCNC(=N)N)C(=O)N[C@H](Cc1ccc(I)cc1)C(=O)N1Cc2ccccc2C[C@H]1C(N)=O (HELM PEPTIDE1{[ac].[O=C([C@H](Cc1ccc(-c2ccccc2)cc1)N[*:1])[*:2]].R.[O=C([C@@H](Cc1ccc(I)cc1)N[*:1])[*:2]].[Tic].[am]}$$$$V2.0) |  |  |  | < 20 |  |  |
| CC(=O)N[C@@H](Cc1ccc2ccccc2c1)C(=O)N[C@@H](CCCNC(=N)N)C(=O)N[C@H](Cc1ccc(I)cc1)C(=O)N[C@H](Cc1ccc2ccccc2c1)C(N)=O (Ac-[2Nal]R[dPhe(4-I)][d2Nal]-NH2) | inactive |  | inactive | < 20 |  |  |
| CC(=O)N[C@@H](Cc1ccc(-c2ccccc2)cc1)C(=O)N[C@@H](CCCNC(=N)N)C(=O)N[C@H](Cc1ccc(I)cc1)C(=O)NC(Cc1ccccc1)C(N)=O (stereo in doubt) |  |  | inactive | < 20 |  |  |
